Assay outcomes (PubChem BioAssay)
STEP block = inhibitors of human striatal-enriched phosphatase STEP; recombinant STEP, OMFP fluorogenic substrate, fluorescence; inhibition, % at 20 µM; 360,000 tested, 0.25% active;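 active means inhibition at 20 µM, scaled per plate between control wells, above about 37%, limit read from the data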;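 further: 0% = DMSO with enzyme and substrate and 100% = substrate only without enzyme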
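Test system: STEP tyrosine phosphatase / Reagent: OMFP at 25 µM / Doses: 20 µM, 1% DMSO / Read-out: percent inhibition scaled to no-enzyme and uninhibited-enzyme controls, plate-pattern corrected / Detection: FITC-channel fluorescence of OMFP product / Medium: Bis-Tris buffer pH 6.0, 2.5 mM DTT, 0.005% Tween 20 / Schedule: 20 min at room temperature, dark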
SUMO1-SIM PPI = alters human SUMO1 binding to SIM partners; P63165; SUMO1 binding to a labelled peptide, TR-FRET, 1 h; inhibition, % at 20 µM; 360,000 tested, 0.33% active; in the data active means inhibition above about 37%
Target sequence (P63165 whole entry, looked up): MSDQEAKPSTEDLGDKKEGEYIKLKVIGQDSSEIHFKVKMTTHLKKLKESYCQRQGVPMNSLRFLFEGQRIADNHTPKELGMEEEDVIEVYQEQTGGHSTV
DNMT1 block = DNMT1 (human) enzyme inhibition. P26358. DNMT1 molecular beacon, Hinp1I cleavage, fluorescence. inhibition (reported as % activation of signal), % at 10 µM. 360,000 tested, 0.83% active; in the data active means inhibition above about 50%
LMPTP inh = LMPTP (human) inhibition; P24666; recombinant LMPTP-A, OMFP fluorogenic substrate, fluorescence intensity; inhibition, % at 20 µM; 360,000 tested, 0.22% active;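 active means compounds that cut the enzyme signal by at least half of the control window in the single-dose screen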;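 further: plate controls were DMSO wells with enzyme plus substrate for no effect and substrate without enzyme for full effect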
Target sequence (P24666 whole entry, looked up): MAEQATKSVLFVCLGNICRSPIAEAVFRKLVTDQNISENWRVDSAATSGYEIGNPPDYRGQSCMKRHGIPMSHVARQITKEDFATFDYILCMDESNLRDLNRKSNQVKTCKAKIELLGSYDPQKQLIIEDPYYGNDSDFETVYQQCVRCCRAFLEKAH
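Test system: LMPTP-A phosphatase enzyme. Amount: LMPTP-A at 0.625 nM final in the reaction. Reagent: OMFP substrate, 400 µM final. Times: 50 min at room temperature. Signal: endpoint fluorescence intensity from OMFP dephosphorylation. Read-out basis: % inhibition. Benchmarks: no-enzyme and uninhibited controls.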
Scp1 inh = inhibitors of human Scp-1 phosphatase | Recombinant Scp1, phosphopeptide, malachite green phosphate absorbance | Q9GZU7 | 340,000 tested, 0.88% active | AID 493091 | inhibition, % at 20 µM;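 active means inhibition above about 50% at 20 µM, limit read from the data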;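 further: plate controls were DMSO wells with enzyme for no effect and wells lacking enzyme for full effect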
Target sequence (Q9GZU7 76-261 limits assumed): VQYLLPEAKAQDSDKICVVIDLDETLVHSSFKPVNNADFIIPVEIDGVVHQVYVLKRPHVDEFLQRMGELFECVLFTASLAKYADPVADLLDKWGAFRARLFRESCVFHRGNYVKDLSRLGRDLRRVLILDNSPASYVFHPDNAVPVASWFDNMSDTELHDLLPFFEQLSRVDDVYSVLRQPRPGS
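assay system = SCP-1 phosphatase catalytic domain, residues 76-261 | buffer or medium = 50 mM Tris acetate pH 5.5, 0.005% Tween-20, 10 mM MgCl2 | incubation = enzyme reaction 45 min at room temperature, colour 5 min, stabilisation 30 min | signal = Phosphate-binding colour reagent, absorbance read at 630 nm | measure = % inhibition at 20 µM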
NadD inh = inhibitors of Staphylococcus aureus NadD | purified NadD enzyme, colorimetric absorbance read-out | inhibition, % at 20 µM | 360,000 tested, 0.78% active; in the data active means inhibition above about 26%
NadD inh conf = confirmation of Staphylococcus aureus NadD inhibitors. AID 624309. inhibition, % at 20 µM. 2,000 tested, 13% active. purified S. aureus NadD, colorimetric enzyme assay. shares compounds with NadD inh; in the data active means inhibition mostly above about 42%, no sharp cut-off; inactive means mostly below about 42%
* = called active by the depositor; x = not tested or not shown. The list is not random: actives were taken first. Their share in the collection is about 2.4%.

SMILES	STEP block	SUMO1-SIM PPI	DNMT1 block	LMPTP inh	Scp1 inh	NadD inh	NadD inh conf
CC(=O)c1c(C)[nH]c(C(=O)OCC(=O)Nc2cccc(S(=O)(=O)N(C)C)c2)c1C	-1	4	1	0	1	1	x
COc1ccc(C(=O)N2CCCCC2)cc1S(=O)(=O)Nc1cccc(C(=O)O)c1	-4	-2	1	-1	-1	6	x
Cc1cc(C)c2cc(CN(Cc3ccc4c(c3)OCO4)Cc3nnnn3Cc3ccco3)c(=O)[nH]c2c1	0	2	-7	3	9	37*	10
COc1ccc(-n2c(SCC(=O)Nc3ccccc3)nnc2-c2ccc(NS(=O)(=O)c3ccc(C)cc3)cc2)cc1	2	1	15	1	-10	49*	44
COc1ccc(NCC(=O)N/N=C2\CCc3ccccc32)cc1	4	5	-18	5	-4	30*	7
COc1ccc(-c2cc3cccc(OC)c3oc2=O)cc1	1	-41	0	1	-23	-7	x
Cc1ccc(C(=O)OCC(=O)Nc2sc3c(c2C#N)CCCCC3)cc1NC(=O)c1ccco1	-2	6	-11	3	-5	36*	12
CCOc1ccc(N2C(=O)/C(=C\c3ccc(OC)c(O)c3)S(=O)(=O)C2c2cccc([N+](=O)[O-])c2)cc1 (stereo unspecified)	-2	-5	-4	3	-15	34*	8
O=C(O)COc1ccc(/C=N/NC(=O)c2ccc(-c3csc(Nc4ccc(Cl)cc4)n3)cc2)cc1	93*	121*	-66	92*	100*	71*	9
CC(=O)c1ccccc1NC(=O)CN1C(=O)CS/C1=C\c1nc(-c2ccc(C)cc2)cs1	3	-2	-7	3	-5	46*	2
CCC(C)c1ccccc1NC(=O)CN(C)CCOc1ccc(Cl)cc1 (stereo unspecified)	-1	4	2	2	-3	1	x
CCCCCC(=O)Nc1ccc(S(=O)(=O)NC2=NCCCCC2)cc1	-2	2	5	-2	-7	0	x
NC(=O)[C@H]1CC2(CC(c3cccc(NC(=O)CC(c4ccccc4)c4ccccc4)c3)=NO2)CN1C(=O)c1ccccc1C(=O)c1ccccc1 (stereo partly specified)	-1	7	-35	2	-4	44*	30
Cn1c(=O)c(=O)n(C)c2cc(S(=O)(=O)N3CCCC3C(=O)NCc3ccco3)ccc21 (stereo unspecified)	-4	2	5	-2	-2	-7	x
O=C1CC(c2nc3ccccc3[nH]2)CN1c1ccccc1F (stereo unspecified)	2	-1	1	0	2	-1	x
CC(=O)Nc1ccc(Nc2nc(-c3sc(NC(C)=O)nc3C)cs2)cc1	-4	-16	-16	-1	-5	-5	x
CC(C)c1ccc(NC(=O)C2C3C=CC4(O3)C2C(=O)N(CCN2CCOCC2)C4C(=O)NC2CCCCC2)cc1 (stereo unspecified)	0	-2	-1	-1	-1	-2	x
O=C(O)CSc1cc(C(=O)c2cc(F)ccc2O)cn2c(=O)c3c(-c4ccccc4)csc3nc12	6	18	-1	14	-11	19	x
O=C(c1ccc(-c2nnc(Nc3cccc(Cl)c3)c3ccccc23)cc1)N1C[C@H]2C[C@H](C1)c1cccc(=O)n1C2	2	7	74*	20	3	28*	-3
COc1ccc(-n2c(=S)[nH]c3c(sc(=S)n3-c3ccccc3)c2=O)c(OC)c1	8	6	-2	2	-3	30*	14
O=C(Nc1cccc(N=Cc2cc(Br)cc(Br)c2O)c1)c1ccco1	3	16	-29	1	-5	41*	21
Cc1nn(-c2ccccc2)c(C)c1/C=N/NC(=O)CSc1nc2ccccc2c(=O)n1-c1ccc(Br)cc1	3	1	49	1	-5	30*	3
Cc1cc(NC(=O)c2ccco2)no1	1	3	0	-3	-3	-6	x
Clc1ccc2c(N/N=C/c3ccccc3Br)ccnc2c1	7	-2	28	12	6	15	x
Fc1ccccc1Nc1n[nH]c(=S)s1	-2	0	3	4	12	10	x
SMILES	STEP block	SUMO1-SIM PPI	DNMT1 block	LMPTP inh	Scp1 inh	NadD inh	NadD inh conf
CCOc1cc(/C=C2\N=C(SCC)SC2=O)cc([N+](=O)[O-])c1OC(C)=O	11	7	1	5	0	30*	3
Cc1ccc(Cl)cc1N1CCN(S(=O)(=O)c2ccc3c(c2)CC(=O)N3C)CC1	3	0	-10	1	-5	29*	10
Cc1cc2cc(C(c3nnnn3Cc3ccco3)N3CCc4ccccc43)c(=O)[nH]c2cc1C (stereo unspecified)	13	5	-14	3	-17	32*	26
O=C(Oc1ccccc1C(=O)N1CCOCC1)c1ccc(Br)cc1	-4	-1	0	-1	-5	0	x
O=C(C1CCN(S(=O)(=O)N2CCOCC2)CC1)N1CCc2ccccc21	x	x	x	x	6	x	x
COc1cc(-n2c(=O)c3ccccc3n(CC(=O)c3ccc(Br)cc3)c2=O)cc(OC)c1OC	4	-9	4	39	9	-9	x
O=[N+]([O-])c1ccc(N/N=C/c2sc(N3CCOCC3)nc2-c2ccccc2)c(S(=O)(=O)Nc2ccccc2Cl)c1	2	-22	-1	10	0	75*	6
COc1ccc(/C=N/Nc2ncnc3c2[nH]c2ccccc23)c(OC)c1OC	-1	-3	20	0	6	8	x
Cc1ccc(NC(=O)COc2ccccc2C(=O)NCCc2ccccc2)cc1	-1	-4	2	4	-9	-9	x
Cc1cc(C)nc(NC(=NCCc2c[nH]c3ccccc23)NC(=O)Nc2ccc(Cl)c(Cl)c2)n1	0	2	16	5	4	38*	3
Cc1cc2cc(CN(Cc3cccs3)C(c3nnnn3C(C)(C)C)C(C)C)c3nnnn3c2cc1C (stereo unspecified)	9	-1	-2	2	-7	31*	3
O=C(Nc1cccc(F)c1)C1CCCN1S(=O)(=O)c1cccc2cccnc12 (stereo unspecified)	3	-1	1	-1	-9	2	x
O=C(Nc1nc(N2C(=O)c3ccccc3C2=O)n(-c2ccccc2)n1)c1ccc(F)cc1	3	3	1	-1	-12	3	x
N#Cc1ccccc1S(=O)(=O)N1CCN(Cc2cccs2)CC1	-2	0	0	-2	x	1	x
Cc1cc(C)nc(NC(=NCCc2c[nH]c3ccccc23)NC(=O)Nc2ccccc2)n1	-1	-4	-17	6	20	19	x
Cc1nc2ccc(-c3nc4ccc(N)cc4[nH]3)cc2[nH]1	5	9	-24	5	-5	45*	20
Cc1c(C(=O)OC/C(O)=C(\C#N)c2nc3ccccc3[nH]2)oc2ccccc12	0	2	14	-1	-12	10	x
O=C(/C=C/c1ccc2ccccc2c1)c1ccoc1	0	4	21	4	-8	30*	-4
